High-throughput results deposited in PubChem BioAssay by several laboratories.
This excerpt belongs to a sample that is enriched for hits.
Ec RNAP inh = blocks E. coli RNA polymerase transcription. P0A8V2. fluorescence transcription assay. inhibition, %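 (tested at 10 µM)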. 0.2% of 62,000 active; in the data active = inhibition above about 20%;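 note: 0% = enzyme without compound and 100% = no enzyme blank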
AP ELISA ortho = alternative pathway complement inhibition, orthogonal assay; AID 1235; 0.08% of 62,000 active; Human serum alternative complement pathway, LPS-coated ELISA, C3 deposition; tested in compound mixtures; inhibition, % at 5 µM;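 active = inhibition above 30% in each of the two pooled mixtures holding the compound, so the lower value exceeds 30%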;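 note: 0% = serum in Mg-EGTA without compound and 100% = EDTA serum blank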
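Assay system: Human serum alternative complement pathway, C3 deposition on LPS-coated wells | Incubation: 1 h serum-compound exposure at 37 °C | Doses: 5 µM per compound in ten-compound mixtures | Read-out: Percent inhibition | Technique: ELISA with HRP anti-human C3 antibody, TMB substrate, absorbance 450 nm | Replication: Two pool placements per compound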
hDAT+cocaine = modulates human dopamine transporter uptake under cocaine | Q01959 | 1.3% of 110,000 active | LLC-PK1 hDAT cells, [14C]-dopamine uptake with cocaine IC80; actives deviate in either direction | B-score at 10 µM;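 active = Z score or B-score, a plate-position-corrected score, falls beyond the plate's 99.7% confidence bounds, in either direction; inactive = both scores lie inside the 99.7% bounds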;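 note: scored against the spread of the other compound wells on the same plate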
Target sequence (Q01959 whole entry, looked up): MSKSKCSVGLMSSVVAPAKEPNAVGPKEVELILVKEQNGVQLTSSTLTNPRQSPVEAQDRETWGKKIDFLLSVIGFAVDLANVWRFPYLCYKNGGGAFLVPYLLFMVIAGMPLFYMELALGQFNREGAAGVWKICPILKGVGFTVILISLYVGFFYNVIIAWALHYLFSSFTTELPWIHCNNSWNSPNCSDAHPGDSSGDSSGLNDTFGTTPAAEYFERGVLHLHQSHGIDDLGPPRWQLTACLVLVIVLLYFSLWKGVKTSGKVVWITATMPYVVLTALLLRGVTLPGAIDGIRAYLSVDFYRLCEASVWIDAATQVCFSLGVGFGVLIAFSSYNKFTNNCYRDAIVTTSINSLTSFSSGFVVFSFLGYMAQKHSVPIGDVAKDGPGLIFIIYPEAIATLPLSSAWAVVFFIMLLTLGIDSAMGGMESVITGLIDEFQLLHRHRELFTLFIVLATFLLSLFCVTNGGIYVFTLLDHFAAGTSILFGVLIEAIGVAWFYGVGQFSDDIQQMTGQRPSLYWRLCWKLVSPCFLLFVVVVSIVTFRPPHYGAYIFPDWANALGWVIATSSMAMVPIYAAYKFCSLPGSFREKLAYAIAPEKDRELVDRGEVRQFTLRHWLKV
D1 allo mod = allosterically modulates the human D1 dopamine receptor | P21728 | B-score at 10 µM | AID 641 | 5.9% of 58,000 active | HEK293 D1, CRE-luciferase, dopamine EC30 potentiation; actives deviate in either direction;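 active = luminescence count or its row- and column-corrected plate score outside the 99.7% band of the plate's sample wells, on either side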
HEK293 NFkB inh = lowers PMA/ionomycin-induced NF-kB signal in HEK293 cells; inhibition, % at 3 µM; AID 465; HEK-293 NF-kB luciferase reporter, luminescence; 0.21% of 62,000 active;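 active = inhibition above the mean of all tested compounds plus 3 SD, cut at about 40% in these data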;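 note: 0% = stimulated DMSO wells and 100% = 10 µM reference inhibitor 5653914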
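Timing: 1 h pretreatment, 16 h stimulation, 37 °C; system: HEK-293 cells with stable firefly luciferase reporter driven by four HIV NF-kB elements; doses: 3 µM once, 0.30% DMSO; measured by: luciferase luminescence; control set: DMSO and 10 µM reference inhibitor; repeats: single test; reagent: PMA plus ionomycin mix as NF-kB-activating stimulus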
D1 PAM confirm = D1 receptor (human) allosteric modulation, confirmed; shares compounds with D1 allo mod; HEK293 D1 CRE-luciferase, dopamine EC30 potentiation; active compounds read high; luminescence at 10 µM; 88% of 2,200 active; AID 642;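 active = luminescence in either of two replicates above the same-plate mean plus 3 SD of the low-dose dopamine control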
D1 no dopamine = D1 (human) signaling in absence of dopamine. luminescence at 10 µM. 0.8% of 1,900 active. shares compounds with D1 allo mod. HEK293 D1 CRE-luciferase, luminescence, no dopamine; active compounds read high; in the data active = luminescence above about 3900
Isoprot counter = counter-screen for D1 modulators: isoproterenol response in HEK293 cells. shares compounds with D1 allo mod. HEK293 D1 CRE-luciferase, isoproterenol EC30 counter-screen. calls only at 10 µM. 63% of 2,200 active;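 active = luminescence in either replicate above plate mean of wells with a partly effective reference agonist dose plus 3 SD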;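 note: isoproterenol raises cAMP through native beta-adrenoceptor Gs so signal bypasses D1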
An asterisk follows results filed as active.

What do the screens show for `Cc1nnc(SCCn2c(N3CCCC(C)C3)nc3c2c(=O)[nH]c(=O)n3C)s1` (stereo unspecified)?
Ec RNAP inh: 10; AP ELISA ortho: 7; hDAT+cocaine: 0.079; D1 allo mod: 4.1*; HEK293 NFkB inh: -8; D1 PAM confirm: 9916*; D1 no dopamine: 1740; Isoprot counter: inactive

Results for CC(=O)NC1(c2ccccc2)CCN(c2nc(C)cc(C)n2)CC1 ?
Ec RNAP inh: 7; AP ELISA ortho: 3; hDAT+cocaine: -1.6; D1 allo mod: 3.5*; HEK293 NFkB inh: 9; D1 PAM confirm: 7128; D1 no dopamine: 1700; Isoprot counter: inactive

What do the screens show for `COc1cc(-c2nn3c(-c4ccccc4)nnc3s2)cc(OC)c1OC`?
Ec RNAP inh: 12; AP ELISA ortho: 4; hDAT+cocaine: 2.7*; D1 allo mod: 3.3*; HEK293 NFkB inh: 3; D1 PAM confirm: 14804*; D1 no dopamine: 1764; Isoprot counter: active

How did Cc1nn(Cc2c(F)c(F)c(F)c(F)c2F)c(C)c1NC(=O)c1ccc(COc2ccc(F)cc2)o1 do in these assays?
hDAT+cocaine: -0.28

Results for O=C(CCc1nc(-c2ccccc2F)no1)Nc1ccc(Oc2ccccc2)cc1 ?
Ec RNAP inh: 0; AP ELISA ortho: 7; hDAT+cocaine: -0.54; D1 allo mod: 8.6*; HEK293 NFkB inh: 22; D1 PAM confirm: 4944; D1 no dopamine: 1544; Isoprot counter: inactive

What do the screens show for `CCCNc1nc2c(c(=O)[nH]c(=O)n2C)n1CCC(C)C`?
AP ELISA ortho: 25; hDAT+cocaine: 0.31; D1 allo mod: 7.5*; HEK293 NFkB inh: -6; D1 PAM confirm: 12920*; D1 no dopamine: 1500; Isoprot counter: active

How did N#Cc1nc(-c2cccs2)oc1N1CCN(c2ccccc2)CC1 do in these assays?
Ec RNAP inh: 3; AP ELISA ortho: 12; hDAT+cocaine: -0.14; D1 allo mod: -0.049; HEK293 NFkB inh: 3

What do the screens show for `Cc1nc2ccccc2c2nc3ccccc3n12`?
Ec RNAP inh: 1; AP ELISA ortho: -8; hDAT+cocaine: -0.24; D1 allo mod: 2

What do the screens show for `CCNc1nc(C)c2cc(Br)c(=O)n(CC)c2n1`?
Ec RNAP inh: -37; AP ELISA ortho: 12; hDAT+cocaine: -0.69; D1 allo mod: 15*; HEK293 NFkB inh: 32; D1 PAM confirm: 24012*; D1 no dopamine: 1832; Isoprot counter: active

How did O=C(OCc1nnn(Cc2ccccc2)c1-c1c(COC(=O)c2ccccc2)nnn1Cc1ccccc1)c1ccccc1 do in these assays?
hDAT+cocaine: -0.11

Results for CCCCNC(=O)Nc1ccc(Br)cn1 ?
Ec RNAP inh: 6; AP ELISA ortho: 3; hDAT+cocaine: 0.26; D1 allo mod: 7.2*; HEK293 NFkB inh: 5; D1 PAM confirm: 12048*; D1 no dopamine: 1684; Isoprot counter: inactive

Results for O=c1ccc(-c2ccccc2)n[nH]1 ?
hDAT+cocaine: -0.0099

Results for CCCCc1nc2n[nH]c(N)c2c2c1CCC2 ?
AP ELISA ortho: 0; hDAT+cocaine: 0.097; D1 allo mod: 7.9*; HEK293 NFkB inh: 18; D1 PAM confirm: 22688*; D1 no dopamine: 1740; Isoprot counter: active

How did Cn1c(N2CCN(c3ccccn3)CC2)nc2c1c(=O)n(Cc1ccc(Cl)cc1)c(=O)n2C do in these assays?
Ec RNAP inh: 7; hDAT+cocaine: -0.23

What do the screens show for `CCN(CCCNc1ncnc2nc[nH]c12)c1cccc(C)c1`?
Ec RNAP inh: 5; AP ELISA ortho: 20; hDAT+cocaine: 0.048; HEK293 NFkB inh: 6

What do the screens show for `CCOC(=O)c1oc2nc(C(C)C)c3c(c2c1N)CC(C)(C)OC3`?
Ec RNAP inh: -11; AP ELISA ortho: 11; hDAT+cocaine: 1.1; D1 allo mod: 4.7*; HEK293 NFkB inh: 8; D1 PAM confirm: 6644*; D1 no dopamine: 1544; Isoprot counter: active

How did CN=C1SC(CC(=O)Nc2sc(C)c(C)c2C(=O)OC)C(=O)N1C (stereo unspecified) do in these assays?
Ec RNAP inh: 3; AP ELISA ortho: 6; hDAT+cocaine: -0.13; D1 allo mod: 3.4*; HEK293 NFkB inh: 10; D1 PAM confirm: 8820*; D1 no dopamine: 1856; Isoprot counter: active

Results for CCN(CC(=O)NC1CCCCCC1)S(=O)(=O)c1ccccc1 ?
Ec RNAP inh: -2; AP ELISA ortho: -15; hDAT+cocaine: -0.023; D1 allo mod: 6.7*; HEK293 NFkB inh: 3; D1 PAM confirm: 4392; D1 no dopamine: 1572; Isoprot counter: inactive

What do the screens show for `CCOC(=O)c1c(C)c(C(=O)Nc2cc(OC)ccc2OC)c(C)n1CC`?
Ec RNAP inh: 2; AP ELISA ortho: 18; hDAT+cocaine: 0.35; D1 allo mod: 3.1*; HEK293 NFkB inh: 10; D1 PAM confirm: 7504*; D1 no dopamine: 1448; Isoprot counter: active

Results for COc1ccc(NC(=O)c2nc[nH]c2C(=O)Nc2ccccc2C)cc1 ?
Ec RNAP inh: 0; AP ELISA ortho: 10; hDAT+cocaine: -1; D1 allo mod: 7.5*; HEK293 NFkB inh: 21; D1 PAM confirm: 14740*; D1 no dopamine: 1512; Isoprot counter: active

Results for COc1ccc(CCn2c(N)c(S(=O)(=O)c3cccs3)c3nc4ccccc4nc32)cc1OC ?
Ec RNAP inh: -2; AP ELISA ortho: 15; hDAT+cocaine: -0.44; D1 allo mod: 2; HEK293 NFkB inh: 23

Results for Nc1nc(CSc2ccccn2)nc(Nc2ccccc2)n1 ?
Ec RNAP inh: -1; AP ELISA ortho: -15; hDAT+cocaine: 1.5; D1 allo mod: 3.6*; HEK293 NFkB inh: -38; D1 PAM confirm: 10684*; Isoprot counter: active

How did CN(C)c1ccc(C(=O)OCc2ccccc2)cc1 do in these assays?
hDAT+cocaine: 0.57

How did COc1cc(-c2ccc3oc(-c4ccsc4)c(C#CC4(O)CCCCC4)c3c2)cc(OC)c1OC do in these assays?
hDAT+cocaine: -0.33

What do the screens show for `O=C(CCCOc1ccc(Cl)cc1Cl)N1CCN(c2ccccn2)CC1`?
Ec RNAP inh: 3; AP ELISA ortho: -1; hDAT+cocaine: 1.7; D1 allo mod: 2.9; HEK293 NFkB inh: 15
